# The list is not random: actives were taken first. Their share in the collection is about 2.2%.
# PolyA inhibitor: yeast polyadenylation inhibition; hit rate 0.02% among 300,000; S. cerevisiae SKY197-pL101 polyadenylation reporter, beta-gal luminescence; efflux-impaired pdr1/pdr3 knockout yeast; score 100 = 6 SD above DMSO; activity score, % at 12 µM;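 active means lowest replicate activity score at least 50, where 100 means six control SD above control mean; inconclusive means lowest score under 50 but half or more replicates reach 50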;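 further: yeast exposed to compound for 9 h at 30 °C; higher score means more reporter readthrough which indicates perturbed polyadenylation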
# AI-2 QS mod: Vibrio harveyi AI-2 quorum sensing modulation; Vibrio harveyi JMH597 AI-2 luminescence/OD600 ratio, 9 h; stronger effect = lower value; strain lacks LuxN and CqsS sensors; 0 = neutral-control median; activity change, % at 7.5 µM; hit rate 0.4% among 300,000; AID 2094; in the data active means activity change below about -75%, passing the limit was not always enough; inconclusive means no clear call, values can overlap the other calls;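 further: luminescence divided by OD600 gain over 9 h not by final OD600 alone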
# HDAC3 inh: inhibitors of human histone deacetylase 3; recombinant HDAC3, fluorogenic peptide/trypsin coupled, fluorescence; inhibition, % at 8.3 µM; hit rate 0.15% among 320,000; AID 2718; in the data active means inhibition above about 26%, passing the limit was not always enough; inconclusive means no clear call, values can overlap the other calls
# Target sequence (O15379 whole entry, looked up): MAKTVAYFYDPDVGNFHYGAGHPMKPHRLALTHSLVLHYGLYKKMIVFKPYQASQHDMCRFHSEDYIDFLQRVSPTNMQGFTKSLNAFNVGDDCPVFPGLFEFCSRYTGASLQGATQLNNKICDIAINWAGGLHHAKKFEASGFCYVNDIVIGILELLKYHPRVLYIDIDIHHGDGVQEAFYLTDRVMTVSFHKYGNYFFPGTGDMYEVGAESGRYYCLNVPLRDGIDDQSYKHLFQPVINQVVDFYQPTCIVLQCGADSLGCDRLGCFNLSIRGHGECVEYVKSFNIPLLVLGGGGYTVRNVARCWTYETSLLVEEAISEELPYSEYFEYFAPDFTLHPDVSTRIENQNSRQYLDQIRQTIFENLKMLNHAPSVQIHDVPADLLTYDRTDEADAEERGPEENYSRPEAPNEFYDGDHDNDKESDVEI
# Efflux pump inh: antifungal efflux pump inhibition, Nile Red retention; S. cerevisiae Candida pump triplex; inhibition, % at 10 µM; hit rate 0.44% among 330,000;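 active means plate passing quality check with inhibition over a set limit, or well fluorescence over plate mean plus 4 SD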;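 further: Nile Red retained in pooled yeast measured as flow cytometry median fluorescence; 0% = buffer negative control and 100% = Enniatin B positive control; higher means more Nile Red kept so more efflux inhibition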
# T cruzi inh: T. cruzi replication inhibition; T. cruzi beta-gal in NIH3T3, luminescence, 90 h; inhibition, % (concentration not given with the values); hit rate 1.4% among 300,000; AID 1885;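 active means mean inhibition across valid replicates above about 55%, limit read from the data; inconclusive means mean below that limit but half or more replicates reach it; inactive means mean below it, under half of replicates reach it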;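 further: signal also drops with host cell toxicity which is not excluded here; 0% = plate median of DMSO wells and 100% = zero luminescence signal; higher percent means less beta-gal luminescence so fewer parasites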
#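 Read-out: Parasite load inhibition, % | Test system: Mouse NIH/3T3 fibroblasts infected with β-gal-expressing T. cruzi Tulahuen C4 | Amount: 5,000 cells/well | Medium: DMEM, 2% fetal bovine serum | Signal: GalScreen β-gal luminescence, detergent lysis, 60 min | Timing: 3 h attach, ≥90 h co-culture | Also added: Tulahuen C4 trypomastigotes, 5000/well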
# Cmpd fluor yeast: counter-screen for efflux pump inhibitors: compound fluorescence; shares compounds with Efflux pump inh; S. cerevisiae AD/pABC3, flow cytometry; fluorescence ratio to DMSO, % at 10 µM; hit rate 4% among 1,700;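 active means fluorescence ratio to DMSO above its plate's cutoff, the plate mean ratio plus 5 SD, cut at about 210% in these data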;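 further: unstained yeast with no Nile Red so the signal is compound autofluorescence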
# CaMdr1 efflux inh: Candida Mdr1 efflux pump inhibition; shares compounds with Efflux pump inh; S. cerevisiae AD/CaMDR1, Nile Red efflux, flow cytometry; inhibition, % at 10 µM; hit rate 1% among 1,700; AID 588518; in the data active means inhibition above about 26%;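 further: 0% = DMSO vehicle and 100% = reference inhibitor; higher means more Nile Red retained so more efflux inhibition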
# Cdr2 pump inh: blocks the Candida albicans Cdr2 efflux pump in yeast. shares compounds with Efflux pump inh. S. cerevisiae AD/CaCDR2, Nile Red retention, flow cytometry. Nile Red retention ratio vs DMSO, % at 10 µM. hit rate 4% among 1,700; in the data active means Nile Red retention ratio vs DMSO above about 190%;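 further: higher ratio means more blocking of Cdr2 efflux of the dye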
# Cdr1 pump inh: Candida Cdr1 efflux pump inhibition | hit rate 1% among 1,700 | S. cerevisiae AD/CaCDR1, Nile Red efflux, flow cytometry | shares compounds with Efflux pump inh | inhibition, % at 10 µM | AID 588522;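 active means inhibition above the screen-wide mean plus twice its standard deviation, cut at about 32% in these data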
# Numbers without * were called inactive; u = inconclusive; x = not tested or not shown; + = active, no number.
SMILES,PolyA inhibitor,AI-2 QS mod,HDAC3 inh,Efflux pump inh,T cruzi inh,Cmpd fluor yeast,CaMdr1 efflux inh,Cdr2 pump inh,Cdr1 pump inh
Cc1nnsc1-c1nnc(SCC(=O)c2ccc(C#N)cc2)n1C1CC1,24,24,-8,0.6*,-26,107,0,108,0
C=CCc1cccc(/C=N/NC(=O)CNc2cccc3ccccc23)c1O,-2,31,-6,0,38,x,x,x,x
Cc1ccccc1C1c2[nH]c3ccccc3c2CCN1CCCn1cccn1 (configuration not stated),8,-9,-21,0,8,x,x,x,x
COc1cc(NC(=O)CCNS(=O)(=O)c2ccc3c(c2)CCC(=O)N3)cc(OC)c1,17,22,-1,13*,-6,105,0,105,0
O=P(c1ccccc1)(c1ccccc1)c1nc(-c2ccc(Cl)cc2)oc1N1CCOCC1,x,23,-9,0,12,x,x,x,x
Cc1ccccc1-n1nc(C(=O)c2cccs2)cc(-c2nc3ccccc3[nH]2)c1=N,-11,23,6,0.3*,u,95,0,104,0
O=C(NCCCN=C1NS(=O)(=O)c2ccccc21)c1ccc(Cl)cc1,17,16,-5,0,2,x,x,x,x
COc1cccc(NC(=O)CSc2nnc(Cc3cccs3)n2-c2ccc(C)cc2)c1,-6,22,u,0,8,96,0,114,0
COc1ccc(-c2cc(C(=O)N3CCCC(C(F)(F)F)C3)c3ccccc3n2)cc1OC (configuration not stated),-18,19,x,0.4*,0,105,0,110,0
CCOP(=O)(Nc1ccc2oc(=O)c3ccccc3c2c1)OCC,10,16,0,0,1,x,x,x,x
Cc1ccc(NC(=O)COC(=O)c2c(-c3ccccc3)noc2C)c(C)c1,x,x,8,0,x,x,x,x,x
O=C(Cc1ccccc1)Nc1ccc(S(=O)(=O)N2CCOCC2)cc1,5,4,-4,0,-3,x,x,x,x
Cc1nc2sc3c(c2c2nnc(SCC(=O)NCc4ccco4)n12)CCCC3,20,5,-3,0.8*,7,95,0,107,0
COC(=O)c1nn(-c2ccccc2)c(=O)cc1Sc1ccc(Cl)cc1,-26,17,-1,0.6*,-17,108,0,108,0
Cc1cc(OC(=O)c2cc(C(F)(F)F)cc(C(F)(F)F)c2)c([N+](=O)[O-])c(=O)[nH]1,-11,24,4,0,-7,x,x,x,x
CCOc1ccc2ncc(C(=O)c3ccc(OC)cc3)c(N3CCN(CC)CC3)c2c1,-5,10,9,0,11,x,x,x,x
COc1ccc(-c2nc3ccccc3c(=O)n2CCOc2cc(C)ccc2C)cc1,-4,-3,0,0.7*,-21,102,0,112,0
CCCCCCOC(=O)C[N+](C)(C)CCOC1CC2CCC1(C)C2(C)C (configuration not stated),0,14,-2,2.6*,72*,108,0,+,0
COc1cccc(CNC(=O)CCCc2cn(C)c3ccccc23)c1,-9,-16,1,0,1,x,x,x,x
c1cc2c(cc1C1CCCCC1)c1c3n2CCCNC3CCC1 (configuration not stated),22,8,0,95*,22,100,0,99,0
O=c1/c(=C/c2ccco2)sc2nc(-c3ccccc3Br)nn12,x,x,1,0,x,99,0,99,0
CC(C)C(NC(=O)c1ccccc1)C(=O)N1CCN(C/C=C/c2ccccc2)CC1 (configuration not stated),x,x,1,0,x,x,x,x,x
CCOc1ccc(N=C(NN)c2ccc3ccccc3n2)cc1,-7,17,10,0,28,x,x,x,x
Cc1ccc(NC(=S)NCc2cccn2C)cc1,-5,-7,0,1.2*,0,105,0,94,0
O=C(CCN1C(=O)/C(=C/c2ccc(F)cc2)SC1=S)NCCCn1ccnc1,-5,4,9,2.1*,-14,103,-1,98,0
SMILES,PolyA inhibitor,AI-2 QS mod,HDAC3 inh,Efflux pump inh,T cruzi inh,Cmpd fluor yeast,CaMdr1 efflux inh,Cdr2 pump inh,Cdr1 pump inh
O=[N+]([O-])c1cc(C(F)(F)F)ccc1NCCc1ccccn1,-12,-2,5,0.9*,-7,103,0,121,0
Cc1cccc2nc(COc3ccc(-c4ccccc4)cc3)cn12,13,8,4,0,11,x,x,x,x
Cc1cc(C)c(C(=O)CSC2=NC(N)=C(C#N)C3(CCCCC3)C2C(N)=O)cc1C (configuration not stated),-6,15,-1,1.3*,15,100,0,107,0
Cc1nnc(SCc2cc(=O)[nH]c(Nc3nc(C)c4cc(C)c(C)cc4n3)n2)s1,-4,17,-2,1.6*,26,106,0,102,0
COc1ccc(/C=C/c2ccc3ccccc3[n+]2C)cc1OC,-21,9,5,1.1*,8,227,2,112,2
COc1cc(OC)c(C2C(C(=O)Nc3ccc(C)cc3C)=C(C)Nc3ncnn32)cc1OC (configuration not stated),14,19,-2,0.8*,11,99,0,108,0
O=C(CSc1nnc(-c2ccccc2)o1)N1CCN(c2ccccc2)CC1,2,15,4,0.8*,-13,107,0,101,0
Cc1ccc(CN=c2c([N+](=O)[O-])nn(-c3ccc4c(c3)OCCO4)n2O)cc1,-6,40,9,0,32,x,x,x,x
CCN(CC)S(=O)(=O)c1ccc(N2CCCCC2)c(NC(=O)C2CCN(C(=O)c3ccc(F)cc3)CC2)c1,0,39,4,0,43,x,x,x,x
COC(=O)CCCC1=CC2=CC(=O)C(C)(OC(=O)c3cccs3)C(=O)C2=CN1c1ccc(OC)cc1 (configuration not stated),1,32,7,0.7*,-1,106,0,107,0
CC(C)(CNC(=O)/C=C/c1ccc(F)cc1)CNC(=O)/C=C/c1ccc(F)cc1,u,10,7,13*,18,106,0,103,0
Cc1ccc(SCC(=O)NC(=O)NCCC(C)C)c(C)c1,-7,19,2,0,2,x,x,x,x
N#C/C(=C\c1ccc([N+](=O)[O-])o1)C(=O)Nc1ccc(F)cc1,-91,12,2,1.6*,23,275*,1,172,1
COC(=O)[C@H](Cc1ccccc1)NC(=O)c1cc(COc2c(F)cccc2F)on1,10,-54,3,0,-5,92,0,106,0
CNC(=S)N(CCc1cccc(C)c1)Cc1cc2cc(OC)c(OC)cc2[nH]c1=O,-4,7,-8,1.7*,15,106,0,94,0
COC(=O)C1=C(C)NC2=C(C(=O)CCC2)C1c1ccsc1 (configuration not stated),-17,28,x,x,-5,x,x,x,x
COc1ccc([C@@H]2Sc3ccccc3N(CCN(C)C)C(=O)[C@@H]2OC(C)=O)cc1,5,24,2,0,-1,114,0,114,0
Cc1ccccc1OCC(=O)NCCc1nc2ccccc2[nH]1,12,7,10,15*,8,96,0,95,0

# Screening results (PubChem BioAssay)
